Measurements as given in ChEMBL document CHEMBL3994633, “Exploration of phenylpropanoic acids as agonists of the free fatty acid receptor 4 (FFA4): Identification of an orally efficacious FFA4 agonist” (Bioorg Med Chem Lett, 2017).

Columns and labels:
[1] = target: T1, Free fatty acid receptor 4 (Homo sapiens) (UniProt Q5NUL3); test: Agonist activity at human FFA4 receptor expressed in human U2OS cells co-expressing Galpha16 assessed as calcium mobilization by Fluo-4 dye based FLIPR assay relative to GSK137647A; format: functional, cell-based
T1 sequence (whole entry): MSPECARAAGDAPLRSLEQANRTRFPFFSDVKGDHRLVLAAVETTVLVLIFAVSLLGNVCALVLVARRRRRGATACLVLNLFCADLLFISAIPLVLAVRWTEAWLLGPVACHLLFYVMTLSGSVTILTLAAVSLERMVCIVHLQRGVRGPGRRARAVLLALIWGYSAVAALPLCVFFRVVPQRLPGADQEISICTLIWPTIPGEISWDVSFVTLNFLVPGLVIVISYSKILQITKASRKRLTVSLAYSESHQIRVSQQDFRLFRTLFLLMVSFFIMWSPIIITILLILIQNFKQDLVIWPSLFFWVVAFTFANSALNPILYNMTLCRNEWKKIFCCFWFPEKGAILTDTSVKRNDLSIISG
Summary of the method: (§1)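 U2OS cells transiently expressing human FFA1 or FFA4. Agonism measured from a ten-point dose-response curve with FLIPR readout, giving EC50 (nM) and efficacy (% max response). Values are means of three experiments.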

[2] = target: T2, Free fatty acid receptor 1 (Homo sapiens, UniProt O14842); test: Agonist activity at human FFA1 receptor expressed in human U2OS cells co-expressing Galpha16 assessed as calcium mobilization by Fluo-4 dye based FLIPR assay relative to GSK137647A; format: functional, cell-based; summary of the method: as §1
T2 sequence (O14842 whole entry): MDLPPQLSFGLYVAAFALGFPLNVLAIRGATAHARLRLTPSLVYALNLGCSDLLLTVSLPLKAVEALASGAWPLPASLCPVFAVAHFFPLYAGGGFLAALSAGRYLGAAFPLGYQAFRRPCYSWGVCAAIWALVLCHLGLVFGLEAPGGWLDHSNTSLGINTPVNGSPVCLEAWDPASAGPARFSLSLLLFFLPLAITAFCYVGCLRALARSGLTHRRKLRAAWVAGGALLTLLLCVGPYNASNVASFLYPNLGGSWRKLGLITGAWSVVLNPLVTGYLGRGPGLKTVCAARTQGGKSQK

[3] = target: T3, Free fatty acid receptor 4 (Homo sapiens, UniProt Q5NUL3); test: Agonist activity at human FFA4 receptor expressed in human U2OS cells co-expressing Galpha16 assessed as calcium mobilization by Fluo-4 dye based FLIPR assay; format: functional, cell-based; summary of the method: as §1
T3 sequence (Q5NUL3 whole entry): T1 sequence (whole entry)

Homo sapiens [4] = species: Homo sapiens; test: Selectivity ratio of EC50 for human FFA4 receptor expressed in human U2OS cells co-expressing Galpha16 to EC50 for human FFA1 receptor expressed in human U2OS cells co-expressing Galpha16; format: cell-based
[5] = target: T2, Free fatty acid receptor 1; test: Agonist activity at human FFA1 receptor expressed in human U2OS cells co-expressing Galpha16 assessed as calcium mobilization by Fluo-4 dye based FLIPR assay; format: functional, cell-based; summary of the method: as §1
[6] = AUC in C57BL/6J mouse at 10 mg/kg, po; format: ADME, organism-based; conditions: in vivo
Summary of the method: (§2)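 C57BL/6J mice (n = 2), single oral dose of 10 mg/kg given as a suspension in 0.5% HMPC: 0.1% Tween. Plasma Cmax and AUC (hr*ng/mL) measured; %F calculated against the IV leg.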

[7] = Clearance in C57BL/6J mouse at 3 mg/kg, iv; format: ADME, organism-based; conditions: in vivo
Summary of the method: (§3)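 C57BL/6J mice (n = 2) dosed intravenously at 3 or 4.2 mg/kg. Clearance (mL/min/kg) and AUC (hr*ng/mL) derived from plasma concentrations.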

[8] = Tmax in C57BL/6J mouse at 10 mg/kg, po; format: ADME, organism-based; conditions: in vivo
[9] = Volume of distribution at steady state in C57BL/6J mouse at 3 mg/kg, iv or 10 mg/kg, po; format: ADME, organism-based; conditions: in vivo, read-out: Vdss
[10] = Oral bioavailability in C57BL/6J mouse at 10 mg/kg; format: ADME, organism-based; conditions: in vivo; summary of the method: as §2
[11] = AUC in C57BL/6J mouse at 3 mg/kg, iv; format: ADME, organism-based; conditions: in vivo; summary of the method: as §3
[12] = Cmax in C57BL/6J mouse at 10 mg/kg, po; format: ADME, organism-based; design: dose 10 mg/kg, route oral; conditions: in vivo; summary of the method: as §2
[13] = Protein binding in human plasma; format: ADME, cell-free; conditions: read-out: PPB
Homo sapiens [14] = species: Homo sapiens; test: Selectivity ratio of EC50 for human FFA1 receptor expressed in human U2OS cells co-expressing Galpha16 to EC50 for human FFA4 receptor expressed in human U2OS cells co-expressing Galpha16; format: cell-based

Row | SMILES | %max [1] [%] | %max [2] [%] | EC50 [3] [nM] | EC50 ([5]; read-out: EC50) [nM] | other results
1 | Cc1cc(OCc2ccccc2SC(F)(F)F)ccc1CCC(=O)O | 90 | 108 | 722 | 1540 | –
2 | Cc1ccc(Br)c(COc2ccc(CCC(=O)O)cc2C)c1 | 118 | – | 53 | > 30000 | –
3 | CC(C)Cc1cc(CCC(=O)O)ccc1OCc1ccccc1SC(F)(F)F | 161 | – | 9660 | > 30000 | –
4 | O=C(O)CC(O)c1ccc(OCc2ccccc2SC(F)(F)F)cc1 (centres undefined) | – | – | > 30000 | – | –
5 | Cc1ccc(Cl)c(COc2ccc(CCC(=O)O)cc2C)c1 | 115 | 243 | 188 | 18100 | AUC [6]: 4400 ng·h/mL; clearance [7]: 18 mL/min/kg; Tmax [8]: 15 to 30 min; Vd [9]: < 2 L/kg; bioavailability [10]: 46%; AUC [11]: 2860 ng·h/mL; Cmax [12]: 3030 ng/mL; fraction unbound [13]: < 0.01
6 | Cc1cc(COc2ccc(CCC(=O)O)cc2C)cc(OC(C)C)c1 | 112 | – | 60 | > 30000 | AUC [6]: 767 ng·h/mL; clearance [7]: 43 mL/min/kg; Tmax [8]: 15 to 30 min; Vd [9]: < 2 L/kg; bioavailability [10]: 20%; AUC [11]: 1170 ng·h/mL; Cmax [12]: 687 ng/mL; fraction unbound [13]: < 0.01
7 | Cc1cc(C)cc(COc2ccc(CCC(=O)O)cc2C)c1 | 66 | 97 | 60 | 3780 | AUC [6]: 2600 ng·h/mL; clearance [7]: 35 mL/min/kg; Tmax [8]: 15 to 30 min; Vd [9]: < 2 L/kg; bioavailability [10]: 55%; AUC [11]: 1420 ng·h/mL; Cmax [12]: 2630 ng/mL; fraction unbound [13]: < 0.01
8 | O=C(O)CCc1ccc(OCc2ccccc2SC(F)(F)F)c(CO)c1 | 53 | – | 5910 | > 30000 | –
9 | Cc1c(CCC(=O)O)ccc(OCc2ccccc2SC(F)(F)F)c1C | 77 | – | 304 | > 30000 | –
10 | Cc1cc(CCC(=O)O)ccc1OCc1cc(C(F)(F)F)ccc1O | 78 | – | 10000 | – | –
11 | Cc1ccc(OC(C)C)c(COc2ccc(CCC(=O)O)cc2C)c1 | 106 | 154 | 172 | 19600 | –
12 | Cc1cc(CCC(=O)O)cc(C)c1OCc1ccccc1SC(F)(F)F | 102 | 115 | 660 | 21800 | –
13 | CC(CC(=O)O)c1ccc(OCc2ccccc2SC(F)(F)F)cc1 (centres undefined) | – | 109 | 11400 | 13100 | –

Now from value to molecule, other results behind:

Row | %max [1] [%] | %max [2] [%] | EC50 [3] [nM] | EC50 ([5]; read-out: EC50) [nM] | SMILES | other results
14 | 85 | 106 | 968 | – | O=C(O)CCc1ccc(OCc2cccc(Oc3ccccc3)c2)cc1 | Ratio EC50 (Homo sapiens [4]): 17
15 | 110 | – | 1990 | > 30000 | COc1cc(CCC(=O)O)ccc1OCc1ccccc1SC(F)(F)F | –
16 | 118 | – | 271 | > 30000 | Cc1cc(CCC(=O)O)ccc1OCc1ccccc1OC(C)C | –
17 | 103 | 95 | 531 | 8600 | Cc1cc(CCC(=O)O)ccc1OCc1ccccc1C(F)(F)F | –
18 | 97 | 85 | 40 | 1630 | Cc1cc(COc2ccc(CCC(=O)O)cc2C)cc(Oc2ccccc2)c1 | –
19 | 80 | – | 108 | > 10000 | O=C(O)CCc1ccc(OCc2ccccc2SC(F)(F)F)c(Cl)c1 | EC50 ([5]; read-out: pEC50 (converted)): > 31600 nM
20 | 104 | 60 | 362 | 10300 | Cc1cc(CCC(=O)O)ccc1OCc1cccc(Cl)c1 | –
21 | 105 | – | 2290 | > 30000 | O=C(O)CCc1ccc(OCc2ccccc2SC(F)(F)F)c2ccccc12 | –
22 | 108 | 81 | 201 | 8510 | Cc1cc(CCC(=O)O)ccc1OCc1ccccc1SC(F)(F)F | –
23 | 83 | – | 750 | > 30000 | Cc1cc(CCC(=O)O)ccc1OCc1ccccc1 | –
24 | 85 | – | 9980 | > 30000 | O=C(O)COc1ccc(OCc2ccccc2SC(F)(F)F)cc1 | –
25 | 100 | – | 275 | > 30000 | Cc1cccc(COc2ccc(CCC(=O)O)cc2C)c1 | AUC [6]: 5350 ng·h/mL; clearance [7]: 12 mL/min/kg; Tmax [8]: 15 to 30 min; Vd [9]: < 2 L/kg; bioavailability [10]: 39%; AUC [11]: 4100 ng·h/mL; Cmax [12]: 3080 ng/mL; fraction unbound [13]: < 0.01
26 | 117 | – | 898 | > 30000 | Cc1cc(CCC(=O)O)ccc1OCc1cccc(C(F)(F)F)c1 | –
27 | 105 | 74 to 77 | 681 | 1420 | O=C(O)CCc1ccc(OCc2ccccc2SC(F)(F)F)cc1 | Ratio EC50 (Homo sapiens [14]): 2
28 | 95 | 90 | 556 | 3840 | Cc1cc(CCC(=O)O)ccc1OCc1cccc(Oc2ccccc2)c1 | –
29 | 116 | – | 236 | > 30000 | Cc1cc(CCC(=O)O)ccc1OCc1ccccc1Br | –
30 | 130 | 80 | 972 | 11600 | Cc1cc(CCC(=O)O)ccc1OCc1ccccc1Cl | –
